{
  "source": "paper PMC11929827",
  "about": "(Scientific Reports, 2025)",
  "key": {"[1]": {"target": "α-Glucosidase (derived from Saccharomyces cerevisiae; EC3.2.1.20) (Saccharomyces cerevisiae, UniProt P53341)", "sequence (P53341 whole entry)": "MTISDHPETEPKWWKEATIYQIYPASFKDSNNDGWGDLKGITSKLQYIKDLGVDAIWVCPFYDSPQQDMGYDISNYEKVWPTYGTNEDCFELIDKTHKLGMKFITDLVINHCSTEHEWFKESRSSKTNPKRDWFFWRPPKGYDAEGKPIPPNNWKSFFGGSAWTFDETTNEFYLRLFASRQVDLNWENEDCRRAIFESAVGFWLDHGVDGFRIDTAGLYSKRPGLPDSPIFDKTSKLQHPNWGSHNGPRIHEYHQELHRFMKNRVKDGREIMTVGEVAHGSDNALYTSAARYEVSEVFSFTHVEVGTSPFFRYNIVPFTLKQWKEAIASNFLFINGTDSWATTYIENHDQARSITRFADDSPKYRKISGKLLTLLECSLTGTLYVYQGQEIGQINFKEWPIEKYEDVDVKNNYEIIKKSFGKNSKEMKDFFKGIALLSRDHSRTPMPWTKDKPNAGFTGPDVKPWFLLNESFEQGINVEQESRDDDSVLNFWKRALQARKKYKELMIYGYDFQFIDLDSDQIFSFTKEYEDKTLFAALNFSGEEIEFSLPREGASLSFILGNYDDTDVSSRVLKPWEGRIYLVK", "assay": "In vitro α-glucosidase inhibitory study", "assay_type": "biochemical"}, "[2]": {"settings": "cited from earlier work"}, "α-glucosidase [3]": {"target": "T1, α-glucosidase (Saccharomyces cerevisiae, UniProt P53341)", "T1 sequence (P53341 whole entry)": "as above", "settings": "read-out: α-glucosidase IC50; Fig. 1; cited from earlier work"}, "α-glucosidase [4]": {"target": "T1, α-glucosidase", "assay": "Fluorescence spectroscopy measurements", "assay_type": "binding", "settings": "0–500 nM, excitation 280 nm, phosphate buffer pH 6.8", "summary_of_the_method": "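Fixed amount of yeast α-glucosidase in 3.0 ml with test compound at 0–500 nM, equilibrated 10 min. Steady-state emission spectra recorded 300–500 nm with excitation at 280 nm in a 1.0 cm quartz cell. Buffer-only spectra without enzyme subtracted as background.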"}, "male Wistar rats": {"system": "male Wistar rats", "assay": "In vivo hypoglycemic activity assay", "design": "species or system rat", "settings": "for blood glucose effect (area under curve) vs negative control: sucrose 7.5 g/kg, one-way ANOVA", "summary_of_the_method": "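Sucrose 7.5 g/kg was given 30 min later. Tail-vein glucose measured by glucometer at 0, 30, 45, 60 and 120 min. Area under curve compared by one-way ANOVA; mean ± SD.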"}, "α-glucosidase [5]": {"target": "T1, α-glucosidase", "assay": "Thermodynamic analysis of the binding of compound 8g to α-glucosidase", "summary_of_the_method": "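Fluorescence intensity of yeast α-glucosidase at 340 nm followed over 298–338 K, with or without test compound (pH 6.8), under a two-state N↔U model. Denatured fraction, apparent K and ΔG° = −RT ln K were calculated, then fitted to the integrated Gibbs–Helmholtz equation (ΔCp 11.6 kJ/mol K). This gave Tm (half-denatured), ΔH°m and ΔS°m, with ΔH = TmΔS.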"}, "α-glucosidase [6]": {"target": "T1, α-glucosidase", "assay": "Kinetic studies of α-glucosidase", "assay_type": "biochemical"}, "normal cell lines": {"system": "normal cell lines", "settings": "cited from earlier work"}, "α-glucosidase [7]": {"target": "T1, α-glucosidase", "settings": "kinetic studies; cited from earlier work"}},
  "note": "Entries after “also recorded” stand apart in the source; their conditions may differ.",
  "data": [
    {"molecule": "COc1ccc(-c2cc(C(=O)NN=CC(O)C(O)C(O)C(O)CO)n[nH]2)cc1", "note": "(stereo not drawn) [Compound 8l, 5-(4-Methoxyphenyl)-N’-(2,3,4,5,6-pentahydroxyhexylidene)−1H-pyrazole-3-carbohydrazide]", "values": [
      {"measurement": "IC50", "setting": "[1]", "result": 2.3, "unit": "µM"}
    ]},
    {"molecule": "O=C(NN=CC(O)C(O)C(O)C(O)CO)c1cc(-c2ccc(Cl)cc2)[nH]n1", "note": "(stereo not drawn) [Compound 8e, 5-(4-Chlorophenyl)-N’-(2,3,4,5,6-pentahydroxyhexylidene)−1H-pyrazole-3-carbohydrazide]", "values": [
      {"measurement": "IC50", "setting": "[1]", "result": 1, "unit": "µM"}
    ]},
    {"molecule": "COc1ccc(/C=C/c2cc(O)cc(OC3OC(CO)C(O)C(O)C3O)c2)cc1O", "note": "(stereo not drawn) [F, 2-(3-hydroxy-5-((E)−3-hydroxy-4-methoxystyryl)phenoxy)−6-(hydroxymethyl)tetrahydro-2H-pyran-3,4,5-triol]", "values": [
      {"measurement": "bioavailability", "setting": "[2]", "result": "very low"},
      {"measurement": "toxic effects", "setting": "[2]", "result": "no toxic effects"}
    ]},
    {"molecule": "Cc1ccc(-c2cc(C(=O)NN=CC(O)C(O)C(O)C(O)CO)n[nH]2)cc1", "note": "(stereo not drawn) [Compound 8j, N’-(2,3,4,5,6-Pentahydroxyhexylidene)−5-(p-tolyl)−1H-pyrazole-3-carbohydrazide]", "values": [
      {"measurement": "IC50", "setting": "[1]", "result": "36.4 ± 0.2", "unit": "µM"}
    ]},
    {"molecule": "O=C(NN=CC(O)C(O)C(O)C(O)CO)c1cc(-c2ccc(Br)cc2)[nH]n1", "note": "(stereo not drawn) [Compound 8f, 5-(4-Bromophenyl)-N’-(2,3,4,5,6-pentahydroxyhexylidene)−1H-pyrazole-3-carbohydrazide]", "values": [
      {"measurement": "IC50", "setting": "[1]", "result": "35.2 ± 0.5", "unit": "µM"}
    ]},
    {"molecule": "O=C(NNC1OC(CO)C(O)C(O)C1O)c1cc(-c2ccccc2)on1", "note": "(stereo not drawn) [H, 5-phenyl-N’-(3,4,5-trihydroxy-6-(hydroxymethyl)tetrahydro-2H-pyran-2-yl)isoxazole-3-carbohydrazide]", "values": [
      {"measurement": "IC50", "setting": "α-glucosidase [3]", "result": 292, "unit": "µM"}
    ]},
    {"molecule": "O=C(NN=CC(O)C(O)C(O)C(O)CO)c1cc(-c2ccc([N+](=O)[O-])cc2)[nH]n1", "note": "(stereo not drawn) [Compound 8h, 5-(4-Nitrophenyl)-N’-(2,3,4,5,6-pentahydroxyhexylidene)−1H-pyrazole-3-carbohydrazide]", "values": [
      {"measurement": "IC50", "setting": "[1]", "result": "80.5 ± 0.7", "unit": "µM"}
    ]},
    {"molecule": "O=C(NN=CC(O)C(O)C(O)C(O)CO)c1cc(-c2ccccc2F)[nH]n1", "note": "(stereo not drawn) [Compound 8b, 5-(2-Fluorophenyl)-N’-(2,3,4,5,6-pentahydroxyhexylidene)−1H-pyrazole-3-carbohydrazide]", "values": [
      {"measurement": "IC50", "setting": "[1]", "result": "53.9 ± 1.2", "unit": "µM"}
    ]},
    {"molecule": "O=C(NN=CC(O)C(O)C(O)C(O)CO)c1cc(-c2ccccc2Cl)[nH]n1", "note": "(stereo not drawn) [Compound 8c, 5-(2-Chlorophenyl)-N’-(2,3,4,5,6-pentahydroxyhexylidene)−1H-pyrazole-3-carbohydrazide]", "values": [
      {"measurement": "IC50", "setting": "[1]", "result": "4.2 ± 0.1", "unit": "µM"}
    ]},
    {"molecule": "COc1ccc(-c2cc(C(=O)NN=CC(O)C(O)C(O)C(O)CO)n[nH]2)cc1OC", "note": "(stereo not drawn) [Compound 8m, 5-(3,4-Dimethoxyphenyl)-N’-(2,3,4,5,6-pentahydroxyhexylidene)−1H-pyrazole-3-carbohydrazide]", "values": [
      {"measurement": "IC50", "setting": "[1]", "result": "438.6 ± 0.1", "unit": "µM"}
    ]},
    {"molecule": "O=C(NN=CC(O)C(O)C(O)C(O)CO)c1cc(-c2ccc(Cl)cc2Cl)[nH]n1", "note": "(stereo not drawn) [Compound 8g, 5-(2,4-Dichlorophenyl)-N’-(2,3,4,5,6-pentahydroxyhexylidene)−1H-pyrazole-3-carbohydrazide]", "values": [
      {"measurement": "fluorescence intensity of α-glucosidase", "setting": "α-glucosidase [4]", "result": "increased intensity"},
      {"measurement": "shift in the emission wavelength (λmax 340 nm)", "setting": "α-glucosidase [4]", "result": "did not show significant shift"},
      {"measurement": "blood sugar levels in rats", "setting": "male Wistar rats; doses comparable to acarbose", "result": "capable of lowering blood sugar levels; also recorded: effectively reduced"},
      {"measurement": "blood glucose effect (area under curve) vs negative control", "setting": "male Wistar rats; rat, oral 2.5 mg/kg", "result": "did not significantly differ"},
      {"measurement": "blood glucose effect (area under curve) vs negative control", "setting": "male Wistar rats; rat, oral 5 mg/kg, p-value < 0.05", "result": "significantly different"},
      {"measurement": "blood glucose effect (area under curve) vs negative control", "setting": "male Wistar rats; rat, oral 10 mg/kg, p-value < 0.05", "result": "significantly different"},
      {"measurement": "effectiveness of 5 and 10 mg/kg doses vs each other and vs acarbose (5 mg/kg)", "setting": "male Wistar rats; rat, oral, sucrose tolerance test", "result": "did not significantly differ"},
      {"measurement": "Tm of α-glucosidase", "setting": "α-glucosidase [5]; 60 nM compound", "result": 314, "unit": "K"},
      {"measurement": "ΔSm° of α-glucosidase denaturation", "setting": "α-glucosidase [5]; 60 nM compound", "result": 328.6, "unit": "J mol^−1 K^−1"},
      {"measurement": "Tm of α-glucosidase", "setting": "α-glucosidase [5]; 250 nM compound", "result": 309, "unit": "K"},
      {"measurement": "ΔSm° of α-glucosidase denaturation", "setting": "α-glucosidase [5]; 250 nM compound", "result": 466.9, "unit": "J mol^−1 K^−1"},
      {"measurement": "Tm of α-glucosidase", "setting": "α-glucosidase [5]; 500 nM compound", "result": 304, "unit": "K"},
      {"measurement": "ΔHm° of α-glucosidase denaturation", "setting": "α-glucosidase [5]; 500 nM compound", "result": 37.55, "unit": "kcal/mol"},
      {"measurement": "ΔSm° of α-glucosidase denaturation", "setting": "α-glucosidase [5]; 500 nM compound", "result": 516.4, "unit": "J mol^−1 K^−1"},
      {"measurement": "IC50", "setting": "[1]", "result": 0.5, "unit": "µM"},
      {"measurement": "inhibition of α-glucosidase, times more potently than acarbose", "setting": "[1]; relative to acarbose", "result": 1500, "unit": "times"},
      {"measurement": "Ki", "setting": "α-glucosidase [6]", "result": 0.46, "unit": "µM"},
      {"measurement": "type of inhibition", "setting": "α-glucosidase [6]; Lineweaver-Burk plot: Km increased, Vmax unchanged", "result": "competitive manner; also recorded: competitive inhibitor"}
    ]},
    {"molecule": "Cc1cccc(-c2cc(C(=O)NN=CC(O)C(O)C(O)C(O)CO)n[nH]2)c1", "note": "(stereo not drawn) [Compound 8i, N’-(2,3,4,5,6-Pentahydroxyhexylidene)−5-(m-tolyl)−1H-pyrazole-3-carbohydrazide]", "values": [
      {"measurement": "IC50", "setting": "[1]", "result": "12.1 ± 0.5", "unit": "µM"}
    ]},
    {"molecule": "COc1cccc(-c2cc(C(=O)NN=CC(O)C(O)C(O)C(O)CO)n[nH]2)c1", "note": "(stereo not drawn) [Compound 8k, 5-(3-Methoxyphenyl)-N’-(2,3,4,5,6-pentahydroxyhexylidene)−1H-pyrazole-3-carbohydrazide]", "values": [
      {"measurement": "IC50", "setting": "[1]", "result": 2.3, "unit": "µM"}
    ]},
    {"molecule": "O=C(NN=Cc1cn(-c2ccccc2)nc1-c1ccc([N+](=O)[O-])cc1)c1cc2ccccc2o1", "note": "[B, N’-((3-(4-nitrophenyl)−1-phenyl-1H-pyrazol-4-yl)methylene)benzofuran-2-carbohydrazide]", "values": [
      {"measurement": "cytotoxicity to normal cell lines", "setting": "normal cell lines", "result": "non-toxic"}
    ]},
    {"molecule": "O=C(NN=CC(O)C(O)C(O)C(O)CO)c1cc(-c2ccccc2)[nH]n1", "note": "(stereo not drawn) [Compound 8a, N’-(2,3,4,5,6-Pentahydroxyhexylidene)−5-phenyl-1H-pyrazole-3-carbohydrazide]", "values": [
      {"measurement": "IC50", "setting": "[1]", "result": 1.2, "unit": "µM"}
    ]},
    {"molecule": "O=C(Cn1c(-c2ccc(Cl)cc2)nc2ccccc2c1=O)NN=Cc1cn(-c2ccccc2)nc1-c1ccc(Br)cc1", "note": "[E, N’-((3-(4-bromophenyl)−1-phenyl-1H-pyrazol-4-yl)methylene)−2-(2-(4-chlorophenyl)−4-oxoquinazolin-3(4H)-yl)acetohydrazide]", "values": [
      {"measurement": "mechanism of α-glucosidase inhibition", "setting": "α-glucosidase [7]", "result": "competitive mechanism"},
      {"measurement": "IC50", "setting": "α-glucosidase [3]", "result": 60.5, "unit": "µM"}
    ]},
    {"molecule": "O=C(NN=CC(O)C(O)C(O)C(O)CO)c1cc(-c2ccc(F)cc2)[nH]n1", "note": "(stereo not drawn) [Compound 8d, 5-(4-Fluorophenyl)-N’-(2,3,4,5,6-pentahydroxyhexylidene)−1H-pyrazole-3-carbohydrazide]", "values": [
      {"measurement": "IC50", "setting": "[1]", "result": "60.6 ± 1", "unit": "µM"}
    ]}
  ]
}
